# Data: ChEMBL document CHEMBL4689842, “EUbOPEN Chemogenomics Library wave 1” (2021)
# Test system: Fibroblast
# Experiment: Multiplex assay against human fibroblast
# Type: toxicity, cell-based
# Method in brief: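 Per cents of healthy-nucleus cells form the tubulin, mitochondrial-mass and membrane-permeability phenotype values. Live cells were stained at seeding with Hoechst33342, BioTracker Green Microtubule Cytoskeleton Dye, MitoTracker Red and Annexin V Alexa Fluor 680. After compound addition they were imaged on a CQ1 microscope at 37°C and 5% CO2, and CellPathfinder machine-learning gating split them into Hoechst high-intensity objects or normal cells, normal cells into healthy, pyknosed or fragmented nuclei, and pyknosed cells into mitotic or apoptotic.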
# [1] = 12 h, 1 µM, compound concentration 1 uM, replicate 1
# [2] = 12 h, 1 µM, compound concentration 1 uM, replicate 2
# [3] = 12 h, 10 µM, compound concentration 10 uM, replicate 1
# [4] = 12 h, 10 µM, compound concentration 10 uM, replicate 2
# [5] = 24 h, 1 µM, compound concentration 1 uM, replicate 1
# [6] = 24 h, 1 µM, compound concentration 1 uM, replicate 2
# [7] = 24 h, 10 µM, compound concentration 10 uM, replicate 1
# [8] = 24 h, 10 µM, compound concentration 10 uM, replicate 2
compound,measurement,setting,value
NC(=O)c1ccc2nc(-c3ccc(C4(N)CCC4)cc3)c(-c3ccccc3)n2n1 [BAY-1125976],Population Apoptotic (%),[1],72%
same,Population Fragmented Nuclei (%),[1],53%
same,Population Healthy Nuclei (%),[1],33%
same,Population Hoechst High Intensity Objects (%),[1],38%
same,Population Mitochondria Different-Phenotype (%),[1],0%
same,Population Mitotic Cells (%),[1],27%
same,Population Normal (%),[1],61%
same,Population Pyknosed Nuclei (%),[1],13%
same,Population Tubulin-Different-Phenotype (%),[1],29%
same,Total Cell Count,[1],587
same,Population Apoptotic (%),[2],87%
same,Population Fragmented Nuclei (%),[2],56%
same,Population Healthy Nuclei (%),[2],31%
same,Population Hoechst High Intensity Objects (%),[2],51%
same,Population Mitochondria Different-Phenotype (%),[2],15%
same,Population Mitotic Cells (%),[2],12%
same,Population Normal (%),[2],48%
same,Population Pyknosed Nuclei (%),[2],12%
same,Population Tubulin-Different-Phenotype (%),[2],25%
same,Total Cell Count,[2],131
same,Population Apoptotic (%),[3],59%
same,Population Fragmented Nuclei (%),[3],27%
same,Population Healthy Nuclei (%),[3],51%
same,Population Hoechst High Intensity Objects (%),[3],13%
same,Population Mitochondria Different-Phenotype (%),[3],3%
same,Population Mitotic Cells (%),[3],40%
same,Population Normal (%),[3],86%
same,Population Pyknosed Nuclei (%),[3],20%
same,Population Tubulin-Different-Phenotype (%),[3],2%
same,Total Cell Count,[3],208
same,Population Apoptotic (%),[4],20%
same,Population Fragmented Nuclei (%),[4],54%
same,Population Healthy Nuclei (%),[4],36%
same,Population Hoechst High Intensity Objects (%),[4],40%
same,Population Mitochondria Different-Phenotype (%),[4],0%
same,Population Mitotic Cells (%),[4],80%
same,Population Normal (%),[4],59%
same,Population Pyknosed Nuclei (%),[4],10%
same,Population Tubulin-Different-Phenotype (%),[4],5%
same,Total Cell Count,[4],84
same,Population Apoptotic (%),[5],78%
same,Population Fragmented Nuclei (%),[5],53%
same,Population Healthy Nuclei (%),[5],36%
same,Population Hoechst High Intensity Objects (%),[5],41%
same,Population Mitochondria Different-Phenotype (%),[5],2%
same,Population Mitotic Cells (%),[5],21%
same,Population Normal (%),[5],58%
same,Population Pyknosed Nuclei (%),[5],10%
same,Population Tubulin-Different-Phenotype (%),[5],20%
same,Total Cell Count,[5],564
same,Population Apoptotic (%),[6],63%
same,Population Fragmented Nuclei (%),[6],63%
same,Population Healthy Nuclei (%),[6],22%
same,Population Hoechst High Intensity Objects (%),[6],39%
same,Population Mitochondria Different-Phenotype (%),[6],11%
same,Population Mitotic Cells (%),[6],36%
same,Population Normal (%),[6],60%
same,Population Pyknosed Nuclei (%),[6],14%
same,Population Tubulin-Different-Phenotype (%),[6],47%
same,Total Cell Count,[6],128
same,Population Apoptotic (%),[7],52%
same,Population Fragmented Nuclei (%),[7],19%
same,Population Healthy Nuclei (%),[7],65%
same,Population Hoechst High Intensity Objects (%),[7],15%
same,Population Mitochondria Different-Phenotype (%),[7],2%
same,Population Mitotic Cells (%),[7],48%
same,Population Normal (%),[7],84%
same,Population Pyknosed Nuclei (%),[7],15%
same,Population Tubulin-Different-Phenotype (%),[7],3%
same,Total Cell Count,[7],192
same,Population Apoptotic (%),[8],28%
same,Population Fragmented Nuclei (%),[8],45%
same,Population Healthy Nuclei (%),[8],41%
same,Population Hoechst High Intensity Objects (%),[8],36%
same,Population Mitochondria Different-Phenotype (%),[8],4%
same,Population Mitotic Cells (%),[8],71%
same,Population Normal (%),[8],63%
same,Population Pyknosed Nuclei (%),[8],13%
same,Population Tubulin-Different-Phenotype (%),[8],0%
same,Total Cell Count,[8],80
CC[C@@H]1C(=O)N(C)c2cnc(Nc3ccc(C(=O)NC4CCN(C)CC4)cc3OC)nc2N1C1CCCC1 [BI-2536],Population Apoptotic (%),[1],82%
same,Population Fragmented Nuclei (%),[1],37%
same,Population Healthy Nuclei (%),[1],51%
same,Population Hoechst High Intensity Objects (%),[1],13%
same,Population Membrane Permeable-Phenotype (%),[1],6%
same,Population Mitotic Cells (%),[1],17%
same,Population Normal (%),[1],86%
same,Population Pyknosed Nuclei (%),[1],11%
same,Population Tubulin-Different-Phenotype (%),[1],10%
same,Total Cell Count,[1],236
same,Population Apoptotic (%),[2],100%
same,Population Fragmented Nuclei (%),[2],60%
same,Population Healthy Nuclei (%),[2],35%
same,Population Hoechst High Intensity Objects (%),[2],51%
same,Population Membrane Permeable-Phenotype (%),[2],0%
same,Population Mitochondria Different-Phenotype (%),[2],5%
same,Population Mitotic Cells (%),[2],0%
same,Population Normal (%),[2],48%
same,Population Pyknosed Nuclei (%),[2],4%
same,Population Tubulin-Different-Phenotype (%),[2],0%
same,Total Cell Count,[2],98
same,Population Fragmented Nuclei (%),[3],38%
same,Population Healthy Nuclei (%),[3],50%
same,Population Hoechst High Intensity Objects (%),[3],22%
same,Population Membrane Permeable-Phenotype (%),[3],2%
same,Population Mitochondria Different-Phenotype (%),[3],7%
same,Population Mitotic Cells (%),[3],19%
same,Population Normal (%),[3],77%
same,Population Pyknosed Nuclei (%),[3],11%
same,Population Tubulin-Different-Phenotype (%),[3],31%
same,Total Cell Count,[3],347
same,Population Apoptotic (%),[4],80%
same,Population Fragmented Nuclei (%),[4],50%
same,Population Healthy Nuclei (%),[4],41%
same,Population Hoechst High Intensity Objects (%),[4],26%
same,Population Membrane Permeable-Phenotype (%),[4],3%
same,Population Mitochondria Different-Phenotype (%),[4],25%
same,Population Mitotic Cells (%),[4],20%
same,Population Normal (%),[4],73%
same,Population Pyknosed Nuclei (%),[4],7%
same,Population Tubulin-Different-Phenotype (%),[4],62%
same,Total Cell Count,[4],89
same,Population Apoptotic (%),[5],80%
same,Population Fragmented Nuclei (%),[5],33%
same,Population Healthy Nuclei (%),[5],53%
same,Population Hoechst High Intensity Objects (%),[5],18%
same,Population Membrane Permeable-Phenotype (%),[5],3%
same,Population Mitochondria Different-Phenotype (%),[5],8%
same,Population Mitotic Cells (%),[5],20%
same,Population Normal (%),[5],81%
same,Population Pyknosed Nuclei (%),[5],13%
same,Population Tubulin-Different-Phenotype (%),[5],6%
same,Total Cell Count,[5],225
same,Population Apoptotic (%),[6],100%
same,Population Fragmented Nuclei (%),[6],59%
same,Population Healthy Nuclei (%),[6],38%
same,Population Hoechst High Intensity Objects (%),[6],48%
same,Population Membrane Permeable-Phenotype (%),[6],5%
same,Population Mitochondria Different-Phenotype (%),[6],0%
same,Population Mitotic Cells (%),[6],0%
same,Population Normal (%),[6],51%
same,Population Pyknosed Nuclei (%),[6],2%
same,Population Tubulin-Different-Phenotype (%),[6],11%
same,Total Cell Count,[6],92
same,Population Apoptotic (%),[7],75%
same,Population Fragmented Nuclei (%),[7],35%
same,Population Healthy Nuclei (%),[7],55%
same,Population Hoechst High Intensity Objects (%),[7],36%
same,Population Membrane Permeable-Phenotype (%),[7],1%
same,Population Mitochondria Different-Phenotype (%),[7],21%
same,Population Mitotic Cells (%),[7],25%
same,Population Normal (%),[7],63%
same,Population Pyknosed Nuclei (%),[7],10%
same,Population Tubulin-Different-Phenotype (%),[7],21%
same,Total Cell Count,[7],376
same,Population Apoptotic (%),[8],100%
same,Population Fragmented Nuclei (%),[8],57%
same,Population Healthy Nuclei (%),[8],28%
same,Population Hoechst High Intensity Objects (%),[8],35%
same,Population Membrane Permeable-Phenotype (%),[8],0%
same,Population Mitochondria Different-Phenotype (%),[8],35%
same,Population Mitotic Cells (%),[8],0%
same,Population Normal (%),[8],64%
same,Population Pyknosed Nuclei (%),[8],14%
same,Population Tubulin-Different-Phenotype (%),[8],57%
same,Total Cell Count,[8],76
